The term IC50 denotes the midpoint of a concentration-inhibition curve.

Among the data in ChEMBL document CHEMBL5532647, “Design, synthesis, ADME and biological evaluation of benzylpiperidine and benzylpiperazine derivatives as novel reversible monoacylglycerol lipase (MAGL) inhibitors” (Eur J Med Chem, 2024) are inhibition, Activity and IC50 values, retold here.

For experiment [1], the target named is T1, Lysophosphatidylserine lipase ABHD12 (Mus musculus) (UniProt Q99LR1).
T1 sequence (whole entry): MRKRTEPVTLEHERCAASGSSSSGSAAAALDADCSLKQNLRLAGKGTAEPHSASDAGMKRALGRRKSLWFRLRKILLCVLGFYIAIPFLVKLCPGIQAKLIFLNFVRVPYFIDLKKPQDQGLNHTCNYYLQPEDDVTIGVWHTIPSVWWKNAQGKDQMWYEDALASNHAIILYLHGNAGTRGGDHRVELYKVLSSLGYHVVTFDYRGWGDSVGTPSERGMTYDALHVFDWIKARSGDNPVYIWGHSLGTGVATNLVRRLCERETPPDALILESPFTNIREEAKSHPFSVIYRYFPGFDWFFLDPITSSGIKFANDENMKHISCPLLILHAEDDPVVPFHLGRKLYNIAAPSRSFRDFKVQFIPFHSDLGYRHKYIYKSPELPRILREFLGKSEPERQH
The experiment can be described thus: Inhibition of mouse brain ABHD12 at 10 uM incubated with compound for 25 mins by TAMRA-FP probe based SDS-PAGE analysis. Format: tissue-based. An outline of the steps:
(§1)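 Mouse brain membranes (2 mg/mL final, in PBS) preincubated 25 min at 25 °C with test compound (10 μM final) or DMSO vehicle. Controls: JZL-184, URB597 4 μM, WWL70 10 μM, THL, MAFP 5 μM. TAMRA-FP 125 nM final added for 5 min at 25 °C. Reaction stopped with Laemmli buffer, 3 min at 25 °C then 10 min at 90 °C. Separation by 10% SDS-PAGE, fluorescence scanning, three independent experiments.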

For experiment [2], the target named is T2, Monoacylglycerol lipase ABHD6 (Mus musculus) (UniProt Q8R2Y0).
T2 sequence (whole entry): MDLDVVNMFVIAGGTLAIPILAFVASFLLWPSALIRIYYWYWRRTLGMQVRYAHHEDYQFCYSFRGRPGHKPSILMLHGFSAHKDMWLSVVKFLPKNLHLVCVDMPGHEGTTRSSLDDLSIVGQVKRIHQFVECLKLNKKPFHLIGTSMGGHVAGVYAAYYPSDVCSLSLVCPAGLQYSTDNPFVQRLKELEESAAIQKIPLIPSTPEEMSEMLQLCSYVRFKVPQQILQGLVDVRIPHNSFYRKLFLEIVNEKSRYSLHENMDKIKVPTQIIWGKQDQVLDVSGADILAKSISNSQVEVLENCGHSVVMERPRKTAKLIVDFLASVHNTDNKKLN
Briefly: Inhibition of mouse brain ABHD6 at 10 uM incubated with compound for 25 mins by TAMRA-FP probe based SDS-PAGE analysis. Format: tissue-based. An outline of the steps: as §1

In experiment [3] the target is Cannabinoid receptor 2 (Homo sapiens) (UniProt P34972). The experiment can be described thus: Displacement of [3H]CP55940 from human CB2 receptor at 10 uM incubated for 90 mins. An outline of the steps: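 Membranes expressing hCB1 or hCB2 in 50 mM Tris-HCl buffer, pH 7.4, with 2.5 mM EDTA, 5 mM MgCl2 and 0.5% fatty acid-free BSA. Incubated with compound (10 μM screening) or vehicle plus 0.5 nM [3H]CP55,940 for 90 min at 30 °C. Non-specific binding defined with 10 μM […]. GF/B filtration, ice-cold buffer washes, radioactivity counted. Two independent experiments in triplicate.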
A general note: Loss of bound radioactivity is the signal in a displacement assay; it reports binding, not function.

Experiment [4] concerns the target T3, Monoglyceride lipase (Homo sapiens) (UniProt Q99685).
T3 sequence (whole entry): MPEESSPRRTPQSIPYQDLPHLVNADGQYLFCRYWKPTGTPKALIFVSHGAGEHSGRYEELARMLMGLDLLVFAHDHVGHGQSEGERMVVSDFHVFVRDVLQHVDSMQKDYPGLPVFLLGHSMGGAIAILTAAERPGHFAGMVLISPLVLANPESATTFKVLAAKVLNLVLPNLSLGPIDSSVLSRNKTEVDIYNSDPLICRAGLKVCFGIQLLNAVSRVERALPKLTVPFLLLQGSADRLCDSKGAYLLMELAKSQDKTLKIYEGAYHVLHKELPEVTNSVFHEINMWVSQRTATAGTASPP
The experiment can be described thus: Reversible inhibition of human recombinant MAGL using 4-nitrophenylacetate as substrate at 320 nM incubated for 15 mins by microplate reader analysis. The method, boiled down: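 Human recombinant MAGL (880 ng in Tris buffer, pH 7.2) incubated 60 min at room temperature with compound at 320 nM in the mixture, then diluted 40-fold in buffer. After 15 min, reaction started with 4-NPA 500 μM (stock added). Activity read at 405 nm after 30 min. Undiluted comparison run at 320 nM and 8 nM.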

Experiment [5] has as its target T4, Fatty-acid amide hydrolase 1 (Mus musculus) (UniProt O08914).
T4 sequence (whole entry): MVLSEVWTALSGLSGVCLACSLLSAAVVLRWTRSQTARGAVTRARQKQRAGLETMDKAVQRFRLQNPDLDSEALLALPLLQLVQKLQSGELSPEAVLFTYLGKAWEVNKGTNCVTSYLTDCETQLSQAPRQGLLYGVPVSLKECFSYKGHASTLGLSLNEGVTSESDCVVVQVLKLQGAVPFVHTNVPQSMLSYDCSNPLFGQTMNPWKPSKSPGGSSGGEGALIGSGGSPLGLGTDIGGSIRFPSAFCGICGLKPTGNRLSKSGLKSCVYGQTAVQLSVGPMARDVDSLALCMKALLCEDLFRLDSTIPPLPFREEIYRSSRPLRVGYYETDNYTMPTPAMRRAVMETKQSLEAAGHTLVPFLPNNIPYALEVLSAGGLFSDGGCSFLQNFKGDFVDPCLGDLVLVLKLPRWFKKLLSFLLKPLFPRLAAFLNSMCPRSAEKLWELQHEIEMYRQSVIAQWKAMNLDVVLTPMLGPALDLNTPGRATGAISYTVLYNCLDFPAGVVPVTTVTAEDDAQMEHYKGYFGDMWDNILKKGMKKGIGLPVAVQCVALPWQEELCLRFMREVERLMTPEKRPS
Briefly: Inhibition of mouse brain FAAH at 10 uM incubated with compound for 25 mins by TAMRA-FP probe based SDS-PAGE analysis. Format: tissue-based. The method, boiled down:
as §1

The target of experiment [6] is T5, Monoglyceride lipase (Mus musculus) (UniProt O35678).
T5 sequence (whole entry): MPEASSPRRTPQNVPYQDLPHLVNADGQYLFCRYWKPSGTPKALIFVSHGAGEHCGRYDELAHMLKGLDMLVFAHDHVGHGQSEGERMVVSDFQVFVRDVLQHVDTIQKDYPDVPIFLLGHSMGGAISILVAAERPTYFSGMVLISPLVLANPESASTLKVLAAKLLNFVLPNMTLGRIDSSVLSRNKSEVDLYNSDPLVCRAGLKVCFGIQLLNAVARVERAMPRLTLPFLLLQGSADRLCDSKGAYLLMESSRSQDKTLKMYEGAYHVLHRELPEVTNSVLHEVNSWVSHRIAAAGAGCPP
Briefly: Reversible inhibition of mouse brain MAGL at 10 uM incubated with compound for 25 mins by TAMRA-FP probe based SDS-PAGE analysis. Format: tissue-based. The method, boiled down: as §1

For the next experiment, the target named is T6, Monoglyceride lipase (Homo sapiens, UniProt Q99685).
T6 sequence (Q99685 whole entry): T3 sequence (whole entry)
Briefly: Inhibition of human recombinant MAGL using 4-nitrophenylacetate as substrate incubated for 30 mins by microplate reader analysis.

Active and inactive are the calls of the source. The rule behind the calls is not given here.

Cannabinoid receptor 2 (Homo sapiens), sequence (P34972 whole entry): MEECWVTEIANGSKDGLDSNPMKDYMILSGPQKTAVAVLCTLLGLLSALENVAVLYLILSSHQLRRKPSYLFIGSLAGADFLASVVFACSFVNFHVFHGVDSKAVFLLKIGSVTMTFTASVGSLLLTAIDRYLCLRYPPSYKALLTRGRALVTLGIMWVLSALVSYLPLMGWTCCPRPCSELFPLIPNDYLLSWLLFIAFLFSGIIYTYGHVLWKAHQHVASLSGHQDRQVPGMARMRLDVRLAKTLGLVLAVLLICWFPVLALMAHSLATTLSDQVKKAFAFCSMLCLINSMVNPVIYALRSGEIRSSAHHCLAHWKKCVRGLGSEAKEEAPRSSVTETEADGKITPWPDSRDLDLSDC

For the compound `O=C(c1cc(O)ccc1F)N1CCN(Cc2cccc(Sc3cc(C(F)(F)F)ccn3)c2)CC1`, the inhibition entry in experiment [1], in experiment [2] and in experiment [5] was “inactive” throughout. The result in experiment [3] was inactive. Besides, the inhibition result in experiment [4] and in experiment [6] was “Active” throughout. In addition, on Monoglyceride lipase, the IC50 worked out at 5.2 nM.
For the compound `O=C(c1cccc(O)c1)N1CCC(Cc2cccc(Sc3cc(C(F)(F)F)ccn3)c2)CC1`, the inhibition entry in experiment [1], in experiment [2] and in experiment [5] was “inactive” each time. Also, the outcome in experiment [3] was inactive. Moreover, the inhibition entry in experiment [4] and in experiment [6] was “Active” each time. For the same compound, the IC50 at Monoglyceride lipase was 2.5 nM.
Consider `O=C(c1cc(O)ccc1F)N1CCC(Cc2cccc(Sc3cc(C(F)(F)F)ccn3)c2)CC1`, for which the inhibition entry in experiment [1], in experiment [2] and in experiment [5] was “inactive” throughout. Moreover, the result in experiment [3] was inactive. Besides, the inhibition result in experiment [4] and in experiment [6] was “Active” throughout. At Monoglyceride lipase, the IC50 was determined as 1.3 nM.
`O=C(c1cccc(O)c1)N1CCC(Cc2ccc(F)c(Sc3cc(C(F)(F)F)ccn3)c2)CC1`: the inhibition entry in experiment [1], in experiment [2] and in experiment [5] was “inactive” throughout. Also, the result in experiment [3] was inactive. For the same compound, the inhibition entry in experiment [4] and in experiment [6] was “Active” in each case. Further, the IC50 on Monoglyceride lipase is 2.7 nM.
